System: MS2 coat protein
Assay: apparent Kd, MS2 coat protein; higher = weaker binding; RNA-MaP array; FMN 200 µM where present
Outline: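 Green signal was scaled to red-channel RNA signal and control-cluster median Fmax, and the apparent Kd was taken as the median of filtered per-cluster binding-curve fits. The binding series used SNAP-549-labelled MS2 coat protein from 0.7 or 1.5 nM, doubling to 3 µM, on designs transcribed by stalled E. coli RNA polymerase on Illumina sequencing-chip clusters. Each series ran without and then with constant ligand in 100 mM Tris-HCl pH 7.5, 80 mM KCl, 4 mM MgCl2, BSA, DTT, yeast tRNA and Tween-20.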

[1] = designed as: ON switch for flavin mononucleotide, no ligand
[2] = ligand present: flavin mononucleotide, designed as: ON switch for flavin mononucleotide
[3] = designed as: OFF switch for flavin mononucleotide, no ligand
[4] = ligand present: flavin mononucleotide, designed as: OFF switch for flavin mononucleotide

Sequence: ACAUGAGGAUCACCCAUGUUAAAUUAGGAUAUUUGACUGCACAUGAGGUUCACCCAUGUUCUACCGAAGAAGGGAUUAAUAAUU
- apparent Kd [1]: 0.05 µM
- apparent Kd [2]: 0.0498 µM

Sequence: UUAUUAUAUAUAGGAUAUUGAUGUAAUUUAUUUCAAGAAGGAUAUACAUGAGGAUCACCCAUGUUGGAUAGGGUUAGUUUGUUU
- apparent Kd [1]: 0.0866 µM
- apparent Kd [2]: 0.154 µM

Sequence: UGAAAUCAUGUAGGAUAUGCAUGGCGAAGCUACGCAGAAGGACAUGAGGAUCACCCAUGUUCUAGCUACCGAGUUCGGUGGCAA
- apparent Kd [3]: 0.0213 µM
- apparent Kd [4]: 0.127 µM

Sequence: ACUUGUUACUUAUUCAUUGAUUUGUAGGAUAUACGUACAUGAGGAUCACCCAUGUUACAUGUUAUGUAGAAGGACAUCUAAUUU
- apparent Kd [3]: 0.0122 µM
- apparent Kd [4]: 0.0126 µM

Sequence: GCGUCGUCGACUGAUAACAAGCCUAGAAGGCGGACAUGAGGAUCACCCAUGUCUGAUCCUCGGCCCGAGGAUAUAGGUUAAUGG
- apparent Kd [3]: 0.0286 µM
- apparent Kd [4]: 0.0134 µM

Sequence: CGCAAUAUACAGAAGGAGUUAUUUAGAGGUUUACUAGGAUAUGUUCACAUGAGGAUCACCCAUGUCAUAUGGAGUUUUAUUGCG
- apparent Kd [3]: 0.00925 µM
- apparent Kd [4]: 0.00833 µM

Sequence: GCCAUCGCGUGAGGAUAUGGCACCGUUUCGGUGCCAGAAGGCAUGUCAAAUGACAUGAGGAUCACCCAUGUAGUUAAGAUGGCA
- apparent Kd [1]: 0.18 µM
- apparent Kd [2]: 0.0132 µM

Sequence: CCGGAAACGGGUAGCCUGACAUGAGGAUCACCCAUGUGAUCAGAGGAUAUGGAUCCUAAUUGGAUCCAGAAGGCUGUUGGCUAC
- apparent Kd [1]: 0.0734 µM
- apparent Kd [2]: 0.0275 µM

Sequence: GGCUGCGAUGUGAAGGAUAUCCGCGUCUGGACAUGAGGAUCACCCAUGUAUGCUUGGAUCAUGCCGGAGAAGGUCACGAAUGAUU
- apparent Kd [1]: 0.0381 µM
- apparent Kd [2]: 0.0166 µM

Sequence: CAGCGCUGUCGAGAGGAUAUGCGGUGAUGGACAUGAGGAUCACCCAUGUUAGCGAUAGCAUUACUGUAGAAGGCUCUACAGCUGC
- apparent Kd [1]: 0.0306 µM
- apparent Kd [2]: 0.013 µM

Sequence: UGUCGGAGCAGAGGAUAUUACAUGAGGAUCACCCAUGUAUGAACCAAUAGCUGGAAACAGCAAUGUAAGAAGGCUGCUCCGAGA
- apparent Kd [3]: 0.0133 µM
- apparent Kd [4]: 0.196 µM

Sequence: UGGUACAUGGGAGGAUAUGGGUUGAUAACAUGAGGAUCACCCAUGUUAAAUAAGCCGAGAGGCUACCAGAAGGCCCAUGUACCU
- apparent Kd [1]: 0.00729 µM
- apparent Kd [2]: 0.00499 µM

Sequence: UAUUUAAGAGGAUAUACAUGAGGAUCACCCAUGUAUAUUAAUAUACAUGAUUUUUUAUGUAGAAGGCUUGGGUA
- apparent Kd [3]: 0.0255 µM
- apparent Kd [4]: 0.0584 µM

Sequence: AUUCCUUGUGUUAGGAUAUGUCACUACCGUAUGCGACAGAAGGAACAUGAGGAUCACCCAUGUGAGUUAGCCGA
- apparent Kd [3]: 0.0875 µM
- apparent Kd [4]: 0.0241 µM

Sequence: UUUUUGUGAGGAUAUUAGUAGUAAAUAAAUAAAAUUACUACUGAGAAGGCACAUGAGGAUCACCCAUGUUCCUC
- apparent Kd [3]: 0.0336 µM
- apparent Kd [4]: 0.254 µM

Sequence: UACCGCCGCACGGACGCGUUGAGUCAGGAUAUACAUGAGGAUCACCCAUGUGAAGGCCGGCUCAUGUAGAAGGGACAAGCGUUG
- apparent Kd [3]: 0.0062 µM
- apparent Kd [4]: 0.00714 µM

Sequence: GUGGUCAGACAUGAGGAUCACCCAUGUGGAAUAAAUAAGGAGAAGGAUAUGCAAUAUAGGAUAUAGCAGAAGGUUUGGUUGGUG
- apparent Kd [1]: 0.0958 µM
- apparent Kd [2]: 0.111 µM

Sequence: CAUUAAUUCAUUAUAGUUAUUAUACAGGAUAUGUUACAUGAGGAUCACCCAUGUAUUCUUGGUAAACAGAAGGGUAUUUCUAGU
- apparent Kd [3]: 0.00748 µM
- apparent Kd [4]: 0.0085 µM

Sequence: GAAGCACACAUUAACAUGAGGAUCACCCAUGUCAAAAGACAUGAGGAUAUGGAUCUGAAGAAGAUCCAGAAGGCAUUGUGCUAA
- apparent Kd [1]: 0.388 µM
- apparent Kd [2]: 0.0256 µM

Sequence: GCAUGCGUUCGAGGAUAUCGGUGAGAAACGGAACGAGAAGGCGAUCGAAUGUCUCAUCUUAUGAACAUGAGGAUCACCCAUGUA
- apparent Kd [1]: 0.299 µM
- apparent Kd [2]: 0.0832 µM

Sequence: UAAAAGACUAGCAUGGUAACCUUCACAUGAGGAUCACCCAUGUAGGAUAUGAGCAGAAAAUCUGCUCAGAAGGACAUGCUAGUC
- apparent Kd [3]: 0.00331 µM
- apparent Kd [4]: 0.00367 µM

Sequence: UCAUUUAAUACAGGAUAUGUUAUUAUACAGUUGUUUGGUUAUUACAUUAUAACAGAAGGGUAGAACAUGAGGAUCACCCAUGUA
- apparent Kd [1]: 0.179 µM
- apparent Kd [2]: 0.0794 µM

From the EternaBench riboswitch data
